The values that follow come from ChEMBL document CHEMBL1781970, “Synthesis and antiproliferative evaluation of 23-hydroxybetulinic acid derivatives” (Eur J Med Chem, 2011).

A value given as a limit tells only on which side of the number the result lay.

What all share (format): functional, cell-based
The test system of one assay is HeLa. The assay can be described thus: Antiproliferative activity against human HeLa cells after 72 hrs by MTT assay. The method in brief:
(§1)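 Cells grown in RPMI 1640 with 10% FBS and 1% penicillin-streptomycin at 37 °C, 5% CO2, then seeded overnight in 96-well plates. Test compounds were dissolved in DMSO (doxorubicin control in PBS) and given at various concentrations for 72 h at 37 °C. MTT (5 mg/mL in PBS) was added for 4 h and OD read at 570 nm. IC50 was taken from dose-response curves; mean ± SD, ≥3 independent experiments.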

A further assay deals with MCF7. The assay can be described thus: Antiproliferative activity against human MCF7 cells after 72 hrs by MTT assay. Particulars: MCF7, 72 h. The method in brief: as §1
In general terms: Tetrazolium assays rely on reduction of a dye to a coloured formazan, in cell work by metabolically active cells.

Another assay deals with HepG2. Kind of assay: Antiproliferative activity against human HepG2 cells after 72 hrs by MTT assay. Particulars: HepG2, 72 h. The method in brief:
as §1

In a further assay the test system is B16. Kind of assay: Antiproliferative activity against mouse B16 cells after 72 hrs by MTT assay. Particulars: B16, 72 h. The method in brief:
as §1

The next assay concerns A-375. The assay can be described thus: Antiproliferative activity against human A375 cells after 72 hrs by MTT assay. Particulars: A-375, 72 h. The method in brief:
as §1

What is called IC50 is the midpoint of a concentration-inhibition curve. High values mean weaker potency in that assay, low ones greater potency in that assay. Turning to `C=C(C)[C@@H]1CC[C@]2(C(=O)N3CCC(N4CCCCC4)CC3)CC[C@]3(C)[C@H](CC[C@@H]4[C@@]5(C)CC[C@H](OC(C)=O)[C@@](C)(COC(C)=O)[C@@H]5CC[C@]43C)[C@@H]12`, the IC50 came to 10.8 µM with HeLa; 6.86 µM in the assay on MCF7; 11.1 µM in the assay on HepG2; 9.57 µM in the assay with B16; 8.42 µM in the assay on A-375.
The like results for `C=C(C)[C@@H]1CC[C@]2(C(=O)N3CCC[C@H]3C(=O)O)CC[C@]3(C)[C@H](CC[C@@H]4[C@@]5(C)CC[C@H](O)[C@@](C)(CO)[C@@H]5CC[C@]43C)[C@@H]12` were, in that order, 95.6 µM, > 100 µM, 72.2 µM, 87.3 µM and > 100 µM.
Taken in the same sequence, the figures for `C=C(C)[C@@H]1CC[C@]2(C(=O)NCCN)CC[C@]3(C)[C@H](CC[C@@H]4[C@@]5(C)CC[C@H](OC(C)=O)[C@@](C)(COC(C)=O)[C@@H]5CC[C@]43C)[C@@H]12` were 7.39 µM, 3.93 µM, 7.99 µM, 4.61 µM and 9.99 µM.
Taken in the same sequence, the figures for `C=C(CO)[C@@H]1CC[C@]2(C(=O)OC(C)C)CC[C@]3(C)[C@H](CC[C@@H]4[C@@]5(C)CC[C@H](O)[C@@](C)(CO)[C@@H]5CC[C@]43C)[C@@H]12` were 22.3 µM, 16.6 µM, 21 µM, 38.6 µM and 21.2 µM.
In the case of `C=C(C)[C@@H]1CC[C@]2(C(=O)O)CC[C@]3(C)[C@H](CC[C@@H]4[C@@]5(C)CC[C@H](O)[C@@](C)(CO)[C@@H]5CC[C@]43C)[C@@H]12`, the IC50 stood at 46.2 µM with HeLa; 46.6 µM in the assay on MCF7; 41.4 µM in the assay on HepG2; 18.7 µM in the assay with B16; 42 µM with A-375.
Taken in the same sequence, the figures for `C=C(C)[C@@H]1CC[C@]2(C(=O)N3CCC(N4CCCCC4)CC3)CC[C@]3(C)[C@H](CC[C@@H]4[C@@]5(C)CC[C@@H]6OC(=O)OC[C@@]6(C)[C@@H]5CC[C@]43C)[C@@H]12` were 20.6 µM, 17.6 µM, 10.3 µM, 8.69 µM and 20.4 µM.
For `C=C(C)[C@@H]1CC[C@]2(C(=O)NCCCCn3nnc(-c4ccccn4)n3)CC[C@]3(C)[C@H](CC[C@@H]4[C@@]5(C)CC[C@H](O)[C@@](C)(CO)[C@@H]5CC[C@]43C)[C@@H]12`, the IC50 in the assay with HeLa is 46.3 µM; with MCF7, 17.7 µM; in the assay on HepG2, 48.3 µM; in the assay with B16 it was 66.9 µM; in the assay on A-375, 30.6 µM.
Taken in the same sequence, the figures for `C=C(C)[C@@H]1CC[C@]2(C(=O)N3CCOCC3)CC[C@]3(C)[C@H](CC[C@@H]4[C@@]5(C)CC[C@H](O)[C@@](C)(CO)[C@@H]5CC[C@]43C)[C@@H]12` were 34.3 µM, 19.8 µM, 42 µM, 42.7 µM and 25.1 µM.
Taken in the same sequence, the figures for `C=C(CO)[C@@H]1CC[C@]2(C(=O)N3CCCCC3)CC[C@]3(C)[C@H](CC[C@@H]4[C@@]5(C)CC[C@H](OC(C)=O)[C@@](C)(COC(C)=O)[C@@H]5CC[C@]43C)[C@@H]12` were 11 µM, 22.2 µM, 11.3 µM, 64.3 µM and 53.7 µM.
Taken in the same sequence, the figures for `C=C(CO)[C@@H]1CC[C@]2(C(=O)OC(C)(C)C)CC[C@]3(C)[C@H](CC[C@@H]4[C@@]5(C)CC[C@H](OC(C)=O)[C@@](C)(COC(C)=O)[C@@H]5CC[C@]43C)[C@@H]12` were 23.3 µM, 14.1 µM, 15.8 µM, 49.5 µM and 34.7 µM.
Turning to `C=C(C)[C@@H]1CC[C@]2(C(=O)NCCCCn3nnc(-c4ccccn4)n3)CC[C@]3(C)[C@H](CC[C@@H]4[C@@]5(C)CC[C@H](OC(C)=O)[C@@](C)(COC(C)=O)[C@@H]5CC[C@]43C)[C@@H]12`, the IC50 was found to be 17.9 µM with HeLa; 16.1 µM in the assay with MCF7; 3.91 µM in the assay with HepG2; 4.75 µM in the assay with B16; 1.81 µM with A-375.
Taken in the same sequence, the figures for `C=C(C)[C@@H]1CC[C@]2(C(=O)N3CCCCC3)CC[C@]3(C)[C@H](CC[C@@H]4[C@@]5(C)CC[C@H](OC(C)=O)[C@@](C)(COC(C)=O)[C@@H]5CC[C@]43C)[C@@H]12` were 69.2 µM, > 100 µM, 66.3 µM, > 100 µM and > 100 µM.
The like results for `C=C(C)[C@@H]1CC[C@]2(C(=O)N3CCC[C@H]3C(=O)N[C@@H](CCSC)C(=O)O)CC[C@]3(C)[C@H](CC[C@@H]4[C@@]5(C)CC[C@H](O)[C@@](C)(CO)[C@@H]5CC[C@]43C)[C@@H]12` were, in that order, 81.1 µM, 41.3 µM, 91.7 µM, 76.5 µM and 66.5 µM.
The like results for `C=C(C)[C@@H]1CC[C@]2(C(=O)NCC(=O)N[C@@H](C)C(=O)O)CC[C@]3(C)[C@H](CC[C@@H]4[C@@]5(C)CC[C@H](O)[C@@](C)(CO)[C@@H]5CC[C@]43C)[C@@H]12` were, in that order, 22.1 µM, 17.2 µM, 32.4 µM, 22.2 µM and 18.4 µM.
On to `C=CCN(CC=C)C(=O)[C@]12CC[C@@H](C(=C)C)[C@@H]1[C@H]1CC[C@@H]3[C@@]4(C)CC[C@H](O)[C@@](C)(CO)[C@@H]4CC[C@@]3(C)[C@]1(C)CC2`, for which the IC50 turned out to be 59 µM in the assay with HeLa; 17.7 µM in the assay on MCF7; 59.8 µM in the assay on HepG2; 60.4 µM in the assay with B16; 17.2 µM with A-375.
Taken in the same sequence, the figures for `C=C(CO)[C@@H]1CC[C@]2(C(=O)N3CCOCC3)CC[C@]3(C)[C@H](CC[C@@H]4[C@@]5(C)CC[C@H](OC(C)=O)[C@@](C)(COC(C)=O)[C@@H]5CC[C@]43C)[C@@H]12` were 18.3 µM, 17.3 µM, 20.7 µM, 39.3 µM and 31.8 µM.
Taken in the same sequence, the figures for `C=C(C)[C@@H]1CC[C@]2(C(=O)N[C@@H](CCSC)C(=O)N[C@@H](CCSC)C(=O)OC)CC[C@]3(C)[C@H](CC[C@@H]4[C@@]5(C)CC[C@H](O)[C@@](C)(CO)[C@@H]5CC[C@]43C)[C@@H]12` were 44.4 µM, 66.1 µM, 23.1 µM, 20.4 µM and 26.8 µM.
The like results for `C=C(C)[C@@H]1CC[C@]2(C(=O)NCC(=O)N[C@@H](Cc3c[nH]c4ccccc34)C(=O)O)CC[C@]3(C)[C@H](CC[C@@H]4[C@@]5(C)CC[C@H](O)[C@@](C)(CO)[C@@H]5CC[C@]43C)[C@@H]12` were, in that order, > 100 µM, > 100 µM, > 100 µM, > 100 µM and > 100 µM.
As for `C=C(C)[C@@H]1CC[C@]2(C(=O)N3CCCCC3)CC[C@]3(C)[C@H](CC[C@@H]4[C@@]5(C)CC[C@H](O)[C@@](C)(CO)[C@@H]5CC[C@]43C)[C@@H]12`, the IC50 with HeLa was found to be 66.5 µM; with MCF7, 16.6 µM; in the assay with HepG2 it was 68.6 µM; with B16, 43.7 µM; with A-375, 17.9 µM.
The like results for `C=C(CO)[C@@H]1CC[C@]2(C(=O)OCCC(C)C)CC[C@]3(C)[C@H](CC[C@@H]4[C@@]5(C)CC[C@H](OC(C)=O)[C@@](C)(COC(C)=O)[C@@H]5CC[C@]43C)[C@@H]12` were, in that order, 20.8 µM, 15.1 µM, 10.7 µM, 35.9 µM and 7.8 µM.
Taken in the same sequence, the figures for `C=C(CO)[C@@H]1CC[C@]2(C(=O)OCC3CCCO3)CC[C@]3(C)[C@H](CC[C@@H]4[C@@]5(C)CC[C@H](OC(C)=O)[C@@](C)(COC(C)=O)[C@@H]5CC[C@]43C)[C@@H]12` (stereo not given in full) were 17.8 µM, 33.6 µM, 18.7 µM, 41.8 µM and 12.5 µM.
Taken in the same sequence, the figures for `C=C(C)[C@@H]1CC[C@]2(C(=O)OC/C=C/CO)CC[C@]3(C)[C@H](CC[C@@H]4[C@@]5(C)CC[C@H](O)[C@@](C)(CO)[C@@H]5CC[C@]43C)[C@@H]12` were 44.4 µM, 36 µM, 38 µM, 19.1 µM and 55.7 µM.
`C=CCN(CC=C)C(=O)[C@]12CC[C@@H](C(=C)C)[C@@H]1[C@H]1CC[C@@H]3[C@@]4(C)CC[C@H](OC(C)=O)[C@@](C)(COC(C)=O)[C@@H]4CC[C@@]3(C)[C@]1(C)CC2`: the IC50 was 9.84 µM in the assay on HeLa; 47.1 µM in the assay with MCF7; 8.41 µM with HepG2; > 100 µM in the assay on B16; 19 µM in the assay with A-375.
Taken in the same sequence, the figures for `C=C(CO)[C@@H]1CC[C@]2(C(=O)OCC3CCCO3)CC[C@]3(C)[C@H](CC[C@@H]4[C@@]5(C)CC[C@H](O)[C@@](C)(CO)[C@@H]5CC[C@]43C)[C@@H]12` (stereo not given in full) were 79.4 µM, 76.3 µM, 81.2 µM, 64.3 µM and 70.4 µM.
